Assay results as given in ChEMBL document CHEMBL1781884, “Design, synthesis, and structure-activity relationship of tropane muscarinic acetylcholine receptor antagonists” (J Med Chem, 2009).

Legend:
[1] = molecular target: T1, Muscarinic acetylcholine receptor M3 (Homo sapiens, UniProt P20309); assay: Antagonist activity against human M3 receptor expressed in CHO cells assessed as inhibition of acetylcholine-induced calcium mobilization by FLIPR; assay type: functional, cell-based; conditions: for Kb: read-out: pA2 (converted)
Mus musculus [2] = assay: Inhibition of methacholine-induced bronchoconstriction in dosed BALB/c mouse assessed as respiratory values at 5 ug, intranasal at 24 hrs; assay type: functional
Mus musculus [3] = assay: Inhibition of methacholine-induced bronchoconstriction in dosed BALB/c mouse assessed as respiratory values at 50 ug, intranasal at 24 hrs; assay type: functional
Mus musculus [4] = assay: Bronchorelaxant activity in intranasally dosed BALB/c mouse bronchus assessed as inhibition of methacholine-induced contraction; assay type: functional
[5] = Systemic plasma clearance in rat at 2.5 mg/kg, iv; assay type: ADME, organism-based; set-up: dose 2.5 mg/kg, route intravenous
[6] = molecular target: T2, Muscarinic acetylcholine receptor M2 (Homo sapiens, UniProt P08172); assay: Displacement of [3H]N-methyl Scopolamine from human muscarinic M2 receptor expressed in CHO cells by scintillation proximity assay; assay type: cell-based
T2 sequence (P08172 whole entry): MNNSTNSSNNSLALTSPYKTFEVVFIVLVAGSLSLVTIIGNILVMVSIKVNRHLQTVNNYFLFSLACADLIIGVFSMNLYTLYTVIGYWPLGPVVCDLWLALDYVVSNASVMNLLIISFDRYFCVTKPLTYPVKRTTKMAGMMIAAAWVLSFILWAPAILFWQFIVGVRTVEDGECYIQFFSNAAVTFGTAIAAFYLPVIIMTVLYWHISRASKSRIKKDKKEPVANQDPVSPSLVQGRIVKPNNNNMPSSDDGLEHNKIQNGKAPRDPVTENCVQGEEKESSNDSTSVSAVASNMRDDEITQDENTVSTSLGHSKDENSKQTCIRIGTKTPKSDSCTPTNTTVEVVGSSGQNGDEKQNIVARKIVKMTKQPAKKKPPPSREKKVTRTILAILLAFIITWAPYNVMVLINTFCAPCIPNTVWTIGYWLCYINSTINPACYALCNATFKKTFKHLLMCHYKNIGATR
In short: (§1)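 Scintillation proximity binding on membranes from CHO cells expressing human M1, M2 or M3 receptor, competing against 0.5 nM [3H]-N-methylscopolamine; Ki reported, mean of two or more independent assays.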

[7] = molecular target: T1, Muscarinic acetylcholine receptor M3; assay: Displacement of [3H]N-methyl Scopolamine from human muscarinic M3 receptor expressed in CHO cells by scintillation proximity assay; assay type: cell-based; in short: as §1
[8] = molecular target: T1, Muscarinic acetylcholine receptor M3; assay: Antagonist activity at human muscarinic M3 receptor in human bronchus assessed as potency against carbachol-induced contraction; assay type: functional; conditions: read-out: pA2 (converted)
In short: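 Human bronchial strips (primary, secondary or tertiary airways, obtained at autopsy) mounted in organ baths on force-displacement transducers; preincubated 2 h with antagonist, then given increasing carbachol concentrations; potency expressed as pA2.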

[9] = molecular target: T1, Muscarinic acetylcholine receptor M3; assay: Antagonist activity at human muscarinic M3 receptor in human bronchus assessed as reversal time for 50% of carbachol-induced contraction to return to maximum relaxation at 10 nM; assay type: functional
In short: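 Human bronchial strips from primary, secondary or tertiary airways (autopsy) in organ baths on force-displacement transducers; preincubated 2 h with antagonist at 10 nM, then contracted with increasing carbachol. Antagonist then washed out, tissue superfused with carbachol-containing buffer and tension recovery followed over time; value is minutes to 50% reversal of antagonist blockade (Off t50).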

Mus musculus [10] = species: Mus musculus; assay: Bronchorelaxant activity in methacholine-induced BALB/c mouse bronchus contraction model assessed as time to 50% loss of maximum protection at 0.5 ug, intranasally; assay type: functional
In short: (§2)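 Balb/C mice (n = 4 per group) dosed intranasally (50 μL, 10% DMSO vehicle); challenged 0.25-48 h later with 30 mg/mL methacholine aerosol for 2 min; Penh recorded over next 5 min, as ratio of post-drug to pre-drug Penh; duration taken as time to 50% loss of maximum protection.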

Rattus norvegicus = assay: (§3) Oral bioavailability in rat at 5.8 mg/kg; assay type: ADME, organism-based; conditions: in vivo, BLD = below limit of detection
In short: (§4)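 Rat oral dosing at 5.8 mg/kg; percent bioavailability determined from plasma levels, individual animal values listed because of variability.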

Mus musculus [11] = species: Mus musculus; assay: Bronchorelaxant activity in methacholine-induced BALB/c mouse bronchus contraction model assessed as time to 50% loss of maximum protection at 5 ug, intranasally; assay type: functional; in short: as §2
[12] = Systemic plasma clearance in rat at 2.8 mg/kg, iv; assay type: ADME, organism-based; set-up: dose 2.8 mg/kg, route intravenous
[13] = molecular target: T3, Muscarinic acetylcholine receptor M1 (Homo sapiens, UniProt P11229); assay: Displacement of [3H]N-methyl Scopolamine from human muscarinic M1 receptor expressed in CHO cells by scintillation proximity assay; assay type: cell-based; in short: as §1
T3 sequence (P11229 whole entry): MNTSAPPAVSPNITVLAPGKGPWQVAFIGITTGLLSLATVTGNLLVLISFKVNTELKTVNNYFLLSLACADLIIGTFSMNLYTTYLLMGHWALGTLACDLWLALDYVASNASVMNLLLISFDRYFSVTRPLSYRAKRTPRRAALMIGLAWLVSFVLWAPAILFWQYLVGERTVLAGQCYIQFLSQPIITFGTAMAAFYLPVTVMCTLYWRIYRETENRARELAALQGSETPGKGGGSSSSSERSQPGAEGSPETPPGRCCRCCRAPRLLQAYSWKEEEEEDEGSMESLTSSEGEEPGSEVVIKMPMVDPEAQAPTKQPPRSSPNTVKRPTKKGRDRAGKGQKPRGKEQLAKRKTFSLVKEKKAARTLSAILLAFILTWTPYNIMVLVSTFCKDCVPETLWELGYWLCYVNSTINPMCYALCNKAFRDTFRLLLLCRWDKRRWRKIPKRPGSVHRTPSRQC

[14] = as §3; assay type: ADME, organism-based; conditions: in vivo; in short: as §4

Cc1cc(C(O)(C[C@H]2C[C@H]3CC[C@@H](C2)[N+]3(C)C)c2csc(C)c2)cs1
IC50 [1]: 65 nM

CN1[C@@H]2CC[C@H]1C[C@@H](CC(C(N)=O)(c1ccccc1)c1ccccc1)C2
IC50 [1]: < 10 nM | Kb [1]: 0.1 nM | inhibition (INH) (Mus musculus [2]): >10%

Cc1ccccc1C(=C[C@H]1C[C@H]2CC[C@@H](C1)[N+]2(C)C)c1ccccc1C.[Br-]
IC50 [1]: < 10 nM | Kb [1]: 0.1 nM | inhibition (INH) (Mus musculus [2]): 91%

C[N+]1(C)[C@@H]2CC[C@H]1C[C@@H](CC(O)(c1ccccc1)c1ccccc1)C2.[Br-]
inhibition (INH) (Mus musculus [3]): 62%

C[N+]1(C)[C@@H]2CC[C@H]1C[C@@H](CC(O)(c1ccsc1)c1ccsc1)C2
IC50 [1]: 17 nM

C[N+]1(C)[C@@H]2CCC[C@H]1C[C@@H](CC(O)(c1cccs1)c1cccs1)C2.[I-]
IC50 [1]: < 10 nM | Kb [1]: 2 nM | inhibition (INH) (Mus musculus [2]): 44%

COc1ccc(C(O)(C[C@H]2C[C@H]3CC[C@@H](C2)[N+]3(C)C)c2ccc(OC)cc2)cc1
IC50 [1]: > 10000 nM

Cc1ccccc1C(O)(C[C@H]1C[C@H]2CCC[C@@H](C1)[N+]2(C)C)c1ccccc1C
IC50 [1]: 23 nM

CN1[C@@H]2CC[C@H]1C[C@@H](CC(C#N)(c1ccccc1)c1ccccc1)C2
Kb [1]: 0.316 nM

CN1[C@@H]2CC[C@H]1C[C@@H](CC(O)(c1cccs1)c1cccs1)C2
IC50 [1]: < 10 nM | Kb [1]: 2.51 nM | inhibition (INH) (Mus musculus [3]): >10%

C[N+]1(C)[C@@H]2CC[C@H]1C[C@@H](CC(O)(c1cc(F)cc(F)c1)c1cc(F)cc(F)c1)C2
IC50 [1]: 112 nM

CCC(O)(C[C@H]1C[C@H]2CC[C@@H](C1)N2C)c1ccccc1 (some centres not stated)
IC50 [1]: 135 nM

C[N+]1(C)[C@@H]2CC[C@H]1C[C@@H](CC(C#N)(c1ccccc1)c1ccccc1)C2.[Br-]
ED50 (Mus musculus [4]): 0.01 µg | clearance [5]: 74 mL/min/kg | Ki [6]: 0.17 nM | Ki [7]: 0.06 nM | Kb [8]: 0.1 nM | TIME [9]: 1.42 h | Time (Mus musculus [10]): >24 h | F (Rattus norvegicus): BLD

CN1[C@@H]2CC[C@H]1C[C@@H](C(O)(c1ccccc1)c1ccccc1)C2
IC50 [1]: 1500 nM

C[N+]1(C)[C@@H]2CC[C@H]1C[C@@H](CC(C(N)=O)(c1ccccc1)c1ccccc1)C2.[I-]
IC50 [1]: < 10 nM | Kb [1]: 0.126 nM | inhibition (INH) (Mus musculus [2]): 90%

C[N+]1(C)[C@@H]2CC[C@H]1C[C@@H](CC(O)(c1cccc(F)c1)c1cccc(F)c1)C2
IC50 [1]: 11 nM | Kb [1]: 10 nM

C[N+]1(C)[C@@H]2CCC[C@H]1C[C@H](CC(O)(c1ccccc1)c1ccccc1)C2.[Br-]
IC50 [1]: < 10 nM | Kb [1]: 1.58 nM | inhibition (INH) (Mus musculus [2]): 34%

C[N+]1(C)[C@@H]2CC[C@H]1C[C@@H](CC(O)(c1ccc(Cl)cc1)c1ccc(Cl)cc1)C2
IC50 [1]: 74 nM

COc1ccccc1C(O)(C[C@H]1C[C@H]2CC[C@@H](C1)[N+]2(C)C)c1ccccc1OC
IC50 [1]: > 10000 nM

CN1[C@@H]2CC[C@H]1C[C@@H](CC(O)(c1ccccc1)c1ccccn1)C2 (some centres not stated)
IC50 [1]: 19 nM

Cc1ccccc1C(O)(C[C@H]1C[C@H]2CC[C@@H](C1)[N+]2(C)C)c1ccccc1C.[Br-]
IC50 [1]: 10 nM | Kb [1]: 5.01 nM | inhibition (INH) (Mus musculus [2]): 34%

C[N+]1(C)[C@@H]2CC[C@H]1C[C@@H](CC(O)(c1cccs1)c1cccs1)C2.[Br-]
IC50 [1]: < 10 nM | Kb [1]: 2.51 nM | inhibition (INH) (Mus musculus [2]): 19%

C[N+]1(C)[C@@H]2CC[C@H]1C[C@@H](CC(CO)(c1ccccc1)c1ccccc1)C2
Kb [1]: 3.98 nM

C[N+]1(C)[C@@H]2CC[C@H]1C[C@@H](CC(O)(c1ccc(F)c(F)c1)c1ccc(F)c(F)c1)C2
IC50 [1]: 290 nM

C[N+]1(C)[C@@H]2CC[C@H]1C[C@@H](CC(O)(c1cccc(Cl)c1)c1cccc(Cl)c1)C2
IC50 [1]: 25 nM

C[N+]1(C)[C@@H]2CC[C@H]1C[C@@H](C=C(c1cccs1)c1cccs1)C2.[Br-]
ED50 (Mus musculus [4]): 0.2 µg | Time (Mus musculus [11]): 24 h | clearance [12]: 85 mL/min/kg | IC50 [1]: < 10 nM | Kb [1]: 0.1 nM | inhibition (INH) (Mus musculus [2]): 72% | Ki [13]: 0.38 nM | Ki [6]: 0.73 nM | Ki [7]: 0.45 nM | Kb [8]: 1 nM | TIME [9]: 0.983 h | bioavailability [14]: 2.4%

CN1[C@@H]2CC[C@H]1C[C@@H](CC(O)(c1ccccc1)c1ccccc1)C2
IC50 [1]: 973 nM | inhibition (INH) (Mus musculus [3]): >10%

C[N+]1(C)[C@@H]2CCC[C@H]1C[C@H](C=C(c1cccs1)c1cccs1)C2.[Br-]
IC50 [1]: < 10 nM | Kb [1]: 1 nM | inhibition (INH) (Mus musculus [2]): 49%

Cc1ccc(F)cc1C(O)(C[C@H]1C[C@H]2CC[C@@H](C1)[N+]2(C)C)c1cc(F)ccc1C
IC50 [1]: 37 nM

CN1[C@@H]2CC[C@H]1C[C@@H](CCC(O)(c1ccccc1)c1ccccc1)C2
IC50 [1]: 134 nM

Cc1c(F)cccc1C(O)(C[C@H]1C[C@H]2CC[C@@H](C1)[N+]2(C)C)c1cccc(F)c1C
IC50 [1]: 65 nM

C[N+]1(C)[C@@H]2CC[C@H]1C[C@@H](C=C(c1ccccc1)c1ccccc1)C2.[Br-]
IC50 [1]: < 10 nM | Kb [1]: 5.01 nM | inhibition (INH) (Mus musculus [3]): 76%
